ChEMBL document CHEMBL5046217, “Discovery of New Imidazo[2,1-b]thiazole Derivatives as Potent Pan-RAF Inhibitors with Promising In Vitro and In Vivo Anti-melanoma Activity” (J Med Chem, 2021)

Columns and labels:
[1] = system: M14; assay: Antiproliferative activity against human M14 cells assessed as total growth inhibition measured after 48 hrs by SRB assay; details: M14, 48 h
[2] = system: Panel melanoma (Carcinoma cell lines); assay: cells; details: Homo sapiens, 48 h, read-out: INH
[3] = system: Malme-3M; assay: Antiproliferative activity against human Malme-3M cells assessed as cell growth inhibition measured after 48 hrs by SRB assay
[4] = system: UACC-62; assay: Antiproliferative activity against human UACC-62 cells assessed as total growth inhibition measured after 48 hrs by SRB assay; details: UACC-62, 48 h
[5] = system: SK-MEL-2; assay: Antiproliferative activity against human SK-MEL-2 cells assessed as total growth inhibition measured after 48 hrs by SRB assay; details: SK-MEL-2, 48 h
[6] = system: Panel CNS (Carcinoma cell lines); assay: Antiproliferative activity against human Panel CNS (Carcinoma cell lines) assessed as cell growth inhibition measured after 48 hrs by SRB assay
[7] = system: LOX IMVI; assay: Antiproliferative activity against human LOX IMVI cells assessed as total growth inhibition measured after 48 hrs by SRB assay
[8] = system: SK-MEL-5; assay: Antiproliferative activity against human SK-MEL-5 cells assessed as cell growth inhibition measured after 48 hrs by SRB assay; details: SK-MEL-5, 48 h
[9] = Cytotoxicity against human L132 cells assessed as cell growth inhibition incubated for 48 hrs by MTT assay; type: toxicity, cell-based
[10] = molecular target: Mitogen-activated protein kinase 11 (Homo sapiens, UniProt Q15759); assay: Inhibition of MAPK11 (unknown origin) incubated for 1 hr by qPCR analysis
Summary of the method: (§1)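 Competition binding assay. Kinases were either T7-phage-tagged (grown in an E. coli BL21-derived host) or expressed in HEK-293 cells and DNA-tagged. […] Bound kinase was eluted with non-biotinylated ligand and quantified by qPCR.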

[11] = molecular target: Homeodomain-interacting protein kinase 1 (Homo sapiens, UniProt Q86Z02); assay: Inhibition of HIPK1 (unknown origin) incubated for 1 hr by qPCR analysis; summary of the method: as §1
[12] = molecular target: Serine/threonine-protein kinase/endoribonuclease IRE1 (Homo sapiens, UniProt O75460); assay: Inhibition of ERN1 (unknown origin) incubated for 1 hr by qPCR analysis; summary of the method: as §1
[13] = system: SK-MEL-5; assay: Antiproliferative activity against human SK-MEL-5 cells assessed as total growth inhibition measured after 48 hrs by SRB assay; details: SK-MEL-5, 48 h
[14] = system: Panel ovarian (Carcinoma cell lines); assay: cells; details: Homo sapiens, 48 h, read-out: INH
[15] = system: UACC-257; assay: Antiproliferative activity against human UACC-257 cells assessed as cell growth inhibition measured after 48 hrs by SRB assay; details: UACC-257, 48 h
[16] = molecular target: Tyrosine-protein kinase ABL1 (Homo sapiens, UniProt P00519); assay: Inhibition of ABL1 (unknown origin) incubated for 1 hr by qPCR analysis
[17] = molecular target: BDNF/NT-3 growth factors receptor (Homo sapiens, UniProt Q16620); assay: Inhibition of NTRK2 (unknown origin) incubated for 1 hr by qPCR analysis
[18] = system: MDA-MB-435; assay: Antiproliferative activity against human MDA-MB-435 cells assessed as cell growth inhibition measured after 48 hrs by SRB assay; details: MDA-MB-435, 48 h
[19] = system: SK-MEL-28; assay: Antiproliferative activity against human SK-MEL-28 cells assessed as total growth inhibition measured after 48 hrs by SRB assay; details: SK-MEL-28, 48 h
[20] = system: NSCLC; assay: Antiproliferative activity against human NSCLC cell line assessed as cell growth inhibition measured after 48 hrs by SRB assay
[21] = system: Panel leukemia (Carcinoma cell lines); assay: Antiproliferative activity against human Panel leukemia (Carcinoma cell lines) assessed as cell growth inhibition measured after 48 hrs by SRB assay
[22] = system: NSCLC; assay: cells; details: Homo sapiens, 48 h, read-out: INH
[23] = system: UACC-62; assay: Antiproliferative activity against human UACC-62 cells assessed as cell growth inhibition measured after 48 hrs by SRB assay; details: UACC-62, 48 h
[24] = system: Panel melanoma (Carcinoma cell lines); assay: Antiproliferative activity against human Panel melanoma (Carcinoma cell lines) assessed as cell growth inhibition measured after 48 hrs by SRB assay
[25] = system: Panel renal (Carcinoma cell lines); assay: Antiproliferative activity against human Panel renal (Carcinoma cell lines) assessed as cell growth inhibition measured after 48 hrs by SRB assay
[26] = system: Panel ovarian (Carcinoma cell lines); assay: Antiproliferative activity against human Panel ovarian (Carcinoma cell lines) assessed as cell growth inhibition measured after 48 hrs by SRB assay
[27] = system: M14; assay: Antiproliferative activity against human M14 cells assessed as cell growth inhibition measured after 48 hrs by SRB assay; details: M14, 48 h
[28] = in vitro; details: human, BJ cells and Malme-3M cells
[29] = molecular target: Serine/threonine-protein kinase B-raf (Homo sapiens, UniProt P15056, V600E); assay: Inhibition of human BRAF V600E mutant using myelin basic protein as substrate in presence of [gamma-33P]ATP incubated for 40 mins by scintillation counting method
Summary of the method: (§2)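 Radiometric kinase assay run at Reaction Biology. Kinase (5−10 mU) in 25 mM Tris pH 7.5, 0.02 mM EGTA, 10 mM magnesium acetate with 0.66 mg/mL myelin basic protein and [γ-33P]ATP at 1 μM ATP. Reaction started with Mg-ATP and run 40 min at room temperature, then stopped with 3% phosphoric acid. Spotted on P30 filtermat, washed, scintillation counted.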

[30] = molecular target: RAF proto-oncogene serine/threonine-protein kinase (Homo sapiens, UniProt P04049); assay: Inhibition of human wild type CRAF using myelin basic protein as substrate in presence of [gamma-33P]ATP incubated for 40 mins by scintillation counting method
[31] = system: MDA-MB-435; assay: Antiproliferative activity against human MDA-MB-435 cells assessed as total growth inhibition measured after 48 hrs by SRB assay; details: MDA-MB-435, 48 h
[32] = molecular target: Fibroblast growth factor receptor 1 (Homo sapiens, UniProt P11362); assay: Inhibition of FGFR1 (unknown origin) incubated for 1 hr by qPCR analysis
[33] = system: Malme-3M; assay: Antiproliferative activity against human Malme-3M cells assessed as total growth inhibition measured after 48 hrs by SRB assay
[34] = system: Panel CNS (Carcinoma cell lines); assay: cells; details: Homo sapiens, 48 h, read-out: INH
[35] = system: Panel breast (Carcinoma cell lines); assay: Antiproliferative activity against human Panel breast (Carcinoma cell lines) assessed as cell growth inhibition measured after 48 hrs by SRB assay
[36] = molecular target: Mitogen-activated protein kinase kinase kinase 20 (Homo sapiens, UniProt Q9NYL2); assay: Inhibition of ZAK (unknown origin) incubated for 1 hr by qPCR analysis; summary of the method: as §1
[37] = molecular target: Serine/threonine-protein kinase B-raf (Homo sapiens, UniProt P15056); assay: Inhibition of human wild type BRAF using myelin basic protein as substrate in presence of [gamma-33P]ATP incubated for 40 mins by scintillation counting method; summary of the method: as §2
[38] = system: UACC-257; assay: Antiproliferative activity against human UACC-257 cells assessed as total growth inhibition measured after 48 hrs by SRB assay; details: UACC-257, 48 h
[39] = system: SK-MEL-2; assay: Antiproliferative activity against human SK-MEL-2 cells assessed as cell growth inhibition measured after 48 hrs by SRB assay; details: SK-MEL-2, 48 h
[40] = system: SK-MEL-28; assay: Antiproliferative activity against human SK-MEL-28 cells assessed as cell growth inhibition measured after 48 hrs by SRB assay; details: SK-MEL-28, 48 h

Sequence of RAF proto-oncogene serine/threonine-protein kinase (P04049 whole entry): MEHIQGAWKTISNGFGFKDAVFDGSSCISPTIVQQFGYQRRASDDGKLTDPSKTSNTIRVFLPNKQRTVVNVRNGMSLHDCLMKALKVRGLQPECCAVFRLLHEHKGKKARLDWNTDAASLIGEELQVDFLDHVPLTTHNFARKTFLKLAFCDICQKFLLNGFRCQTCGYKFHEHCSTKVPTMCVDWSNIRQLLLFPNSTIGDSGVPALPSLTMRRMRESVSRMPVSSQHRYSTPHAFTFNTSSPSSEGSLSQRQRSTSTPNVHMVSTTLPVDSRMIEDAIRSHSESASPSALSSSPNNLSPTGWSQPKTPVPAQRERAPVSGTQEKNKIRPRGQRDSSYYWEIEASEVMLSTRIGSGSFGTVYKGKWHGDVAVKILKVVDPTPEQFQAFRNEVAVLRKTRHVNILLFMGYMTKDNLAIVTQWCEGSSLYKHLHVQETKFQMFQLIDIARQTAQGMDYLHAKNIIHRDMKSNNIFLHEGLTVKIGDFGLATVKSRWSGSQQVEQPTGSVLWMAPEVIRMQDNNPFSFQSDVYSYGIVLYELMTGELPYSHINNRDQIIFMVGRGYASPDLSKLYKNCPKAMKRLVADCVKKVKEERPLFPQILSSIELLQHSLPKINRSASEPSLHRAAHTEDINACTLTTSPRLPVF
Sequence of Fibroblast growth factor receptor 1 (P11362 whole entry): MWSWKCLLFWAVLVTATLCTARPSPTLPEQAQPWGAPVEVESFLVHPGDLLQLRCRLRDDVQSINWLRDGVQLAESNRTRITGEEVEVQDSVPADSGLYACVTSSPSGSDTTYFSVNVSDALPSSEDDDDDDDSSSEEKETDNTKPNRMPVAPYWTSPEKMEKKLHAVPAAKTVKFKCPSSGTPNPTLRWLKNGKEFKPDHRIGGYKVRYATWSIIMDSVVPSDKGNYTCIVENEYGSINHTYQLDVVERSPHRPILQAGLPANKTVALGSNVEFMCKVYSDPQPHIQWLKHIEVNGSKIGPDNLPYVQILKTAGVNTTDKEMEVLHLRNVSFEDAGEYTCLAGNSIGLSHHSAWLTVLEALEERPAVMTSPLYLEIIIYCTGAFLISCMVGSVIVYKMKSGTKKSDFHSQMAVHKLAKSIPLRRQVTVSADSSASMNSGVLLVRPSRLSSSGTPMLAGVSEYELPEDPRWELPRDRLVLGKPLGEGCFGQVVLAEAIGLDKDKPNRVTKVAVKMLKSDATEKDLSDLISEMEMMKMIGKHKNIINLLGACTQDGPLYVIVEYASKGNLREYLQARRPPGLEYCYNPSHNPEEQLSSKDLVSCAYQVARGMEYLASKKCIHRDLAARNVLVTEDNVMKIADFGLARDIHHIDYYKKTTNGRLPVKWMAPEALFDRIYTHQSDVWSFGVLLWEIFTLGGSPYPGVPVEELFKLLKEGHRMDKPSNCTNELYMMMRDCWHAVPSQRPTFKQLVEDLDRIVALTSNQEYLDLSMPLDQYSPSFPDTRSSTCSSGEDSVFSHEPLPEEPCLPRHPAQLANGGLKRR
Sequence of BDNF/NT-3 growth factors receptor (Q16620 whole entry): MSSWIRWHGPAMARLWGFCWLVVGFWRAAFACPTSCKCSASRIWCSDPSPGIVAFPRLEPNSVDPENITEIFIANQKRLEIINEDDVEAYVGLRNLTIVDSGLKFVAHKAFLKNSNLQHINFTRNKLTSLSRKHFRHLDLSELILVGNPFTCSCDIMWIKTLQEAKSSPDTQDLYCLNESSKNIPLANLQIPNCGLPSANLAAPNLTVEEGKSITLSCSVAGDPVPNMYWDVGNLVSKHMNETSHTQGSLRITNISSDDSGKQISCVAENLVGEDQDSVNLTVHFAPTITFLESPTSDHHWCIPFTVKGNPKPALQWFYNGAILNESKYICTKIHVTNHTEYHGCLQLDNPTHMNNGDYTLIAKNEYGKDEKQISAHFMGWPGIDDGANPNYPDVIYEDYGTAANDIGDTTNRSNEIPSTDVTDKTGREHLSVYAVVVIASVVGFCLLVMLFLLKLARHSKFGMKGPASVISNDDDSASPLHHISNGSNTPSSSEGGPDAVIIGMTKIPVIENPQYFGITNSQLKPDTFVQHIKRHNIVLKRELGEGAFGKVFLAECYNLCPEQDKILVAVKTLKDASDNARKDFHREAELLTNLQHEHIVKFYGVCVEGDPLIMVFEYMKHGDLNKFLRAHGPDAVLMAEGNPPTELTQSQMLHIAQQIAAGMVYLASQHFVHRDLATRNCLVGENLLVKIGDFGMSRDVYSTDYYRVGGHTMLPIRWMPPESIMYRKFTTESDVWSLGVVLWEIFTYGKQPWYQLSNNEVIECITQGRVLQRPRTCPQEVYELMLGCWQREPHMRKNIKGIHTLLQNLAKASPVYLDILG
Sequence of Mitogen-activated protein kinase kinase kinase 20 (Q9NYL2 whole entry): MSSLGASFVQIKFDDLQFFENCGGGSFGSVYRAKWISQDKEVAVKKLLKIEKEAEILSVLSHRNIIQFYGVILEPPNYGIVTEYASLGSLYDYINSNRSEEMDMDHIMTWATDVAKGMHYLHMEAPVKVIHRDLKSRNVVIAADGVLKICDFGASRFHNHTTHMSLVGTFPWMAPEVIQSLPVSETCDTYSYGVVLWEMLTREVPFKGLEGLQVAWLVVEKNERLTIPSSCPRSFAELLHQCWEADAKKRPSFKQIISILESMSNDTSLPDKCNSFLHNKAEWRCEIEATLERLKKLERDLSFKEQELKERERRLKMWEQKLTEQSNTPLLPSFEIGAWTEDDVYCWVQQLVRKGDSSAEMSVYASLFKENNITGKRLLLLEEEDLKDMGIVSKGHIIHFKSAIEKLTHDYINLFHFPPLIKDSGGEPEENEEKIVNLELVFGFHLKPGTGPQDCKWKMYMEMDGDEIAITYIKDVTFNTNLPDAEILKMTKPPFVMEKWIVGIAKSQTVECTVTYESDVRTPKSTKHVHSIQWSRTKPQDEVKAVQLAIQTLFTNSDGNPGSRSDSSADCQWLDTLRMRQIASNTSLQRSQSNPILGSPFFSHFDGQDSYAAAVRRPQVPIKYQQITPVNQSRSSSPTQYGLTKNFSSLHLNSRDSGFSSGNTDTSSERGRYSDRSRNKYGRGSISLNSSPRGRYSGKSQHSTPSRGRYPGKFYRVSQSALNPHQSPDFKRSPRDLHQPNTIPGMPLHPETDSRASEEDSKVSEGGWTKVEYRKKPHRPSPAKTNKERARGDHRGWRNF
Sequence of Tyrosine-protein kinase ABL1 (P00519 whole entry): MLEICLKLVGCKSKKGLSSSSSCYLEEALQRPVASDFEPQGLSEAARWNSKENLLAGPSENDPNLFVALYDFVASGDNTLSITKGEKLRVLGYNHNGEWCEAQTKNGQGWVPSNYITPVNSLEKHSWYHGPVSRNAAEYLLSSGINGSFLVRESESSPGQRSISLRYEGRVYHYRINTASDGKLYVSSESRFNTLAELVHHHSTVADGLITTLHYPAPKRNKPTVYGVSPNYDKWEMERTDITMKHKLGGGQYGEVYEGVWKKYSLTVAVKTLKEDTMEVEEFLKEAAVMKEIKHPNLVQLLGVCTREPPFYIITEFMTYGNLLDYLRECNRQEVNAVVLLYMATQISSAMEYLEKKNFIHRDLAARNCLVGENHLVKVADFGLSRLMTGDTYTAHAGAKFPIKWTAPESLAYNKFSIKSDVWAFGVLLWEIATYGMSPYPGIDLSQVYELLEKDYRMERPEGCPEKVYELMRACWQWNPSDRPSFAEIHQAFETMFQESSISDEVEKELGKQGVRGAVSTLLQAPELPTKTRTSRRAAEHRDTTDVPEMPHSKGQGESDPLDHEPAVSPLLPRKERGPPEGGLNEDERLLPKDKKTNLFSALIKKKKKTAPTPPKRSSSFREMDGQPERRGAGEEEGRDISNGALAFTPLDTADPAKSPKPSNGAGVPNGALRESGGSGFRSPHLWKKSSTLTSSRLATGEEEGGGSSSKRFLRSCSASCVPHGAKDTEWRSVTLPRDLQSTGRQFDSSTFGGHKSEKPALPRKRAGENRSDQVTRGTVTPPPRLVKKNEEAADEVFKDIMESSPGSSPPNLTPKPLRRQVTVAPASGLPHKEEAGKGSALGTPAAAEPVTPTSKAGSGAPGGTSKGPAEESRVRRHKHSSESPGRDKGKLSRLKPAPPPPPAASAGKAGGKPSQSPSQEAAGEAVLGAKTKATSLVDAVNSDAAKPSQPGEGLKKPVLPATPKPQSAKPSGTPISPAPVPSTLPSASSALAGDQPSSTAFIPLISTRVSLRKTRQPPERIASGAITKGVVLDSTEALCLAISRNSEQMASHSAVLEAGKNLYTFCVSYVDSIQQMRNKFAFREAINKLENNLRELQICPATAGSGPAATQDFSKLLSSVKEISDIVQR
Sequence of Serine/threonine-protein kinase B-raf (Homo sapiens, UniProt P15056) (P15056 whole entry): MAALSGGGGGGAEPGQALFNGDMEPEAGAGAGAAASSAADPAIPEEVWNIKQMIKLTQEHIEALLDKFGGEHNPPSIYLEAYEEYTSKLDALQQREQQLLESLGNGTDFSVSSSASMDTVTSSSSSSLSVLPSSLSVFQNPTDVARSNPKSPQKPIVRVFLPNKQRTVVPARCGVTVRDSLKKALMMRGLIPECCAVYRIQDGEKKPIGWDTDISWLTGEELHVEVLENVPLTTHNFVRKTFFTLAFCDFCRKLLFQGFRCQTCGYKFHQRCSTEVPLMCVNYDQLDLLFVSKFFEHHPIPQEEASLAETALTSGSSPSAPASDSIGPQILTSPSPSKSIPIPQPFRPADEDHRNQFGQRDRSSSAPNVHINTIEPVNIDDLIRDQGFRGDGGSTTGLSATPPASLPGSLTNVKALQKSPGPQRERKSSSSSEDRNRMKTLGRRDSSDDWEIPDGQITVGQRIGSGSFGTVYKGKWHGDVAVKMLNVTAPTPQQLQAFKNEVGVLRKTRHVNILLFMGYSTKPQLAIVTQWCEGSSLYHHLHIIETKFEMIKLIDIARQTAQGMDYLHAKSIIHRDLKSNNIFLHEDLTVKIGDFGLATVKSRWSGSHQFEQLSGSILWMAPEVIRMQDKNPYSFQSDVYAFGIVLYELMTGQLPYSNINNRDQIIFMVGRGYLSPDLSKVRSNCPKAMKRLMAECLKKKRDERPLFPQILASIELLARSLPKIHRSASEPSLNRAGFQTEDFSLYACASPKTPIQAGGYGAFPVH

IC50 [6]: 3190 nM | IC50 [8]: 1060 nM | IC50 [10]: 980 nM | IC50 [11]: 4880 nM | IC50 [12]: 10200 nM | IC50 [16]: 13600 nM | IC50 [17]: 10300 nM | IC50 [18]: 2000 nM | IC50 [21]: 2040 nM | IC50 [24]: 2030 nM | IC50 [25]: 2930 nM | IC50 [26]: 2970 nM | IC50 [29]: 0.98 nM | IC50 [30]: 5 nM | IC50 [32]: 10600 nM | IC50 [35]: 2410 nM | IC50 [36]: 10300 nM | IC50 [37]: 4.2 nM | IC50 [39]: 2320 nM | IC50 [40]: 2290 nM
Compound: O=S(=O)(NCCCNc1nccc(-c2c(-c3cccc(O)c3)nc3sccn23)n1)c1cccc(F)c1
TGI [1]: 10200 nM | inhibition at 10 µM [2]: 101% | IC50 [3]: 2600 nM | TGI [4]: 2730 nM | TGI [5]: 6570 nM | TGI [7]: 5820 nM | IC50 at 48 h [9]: 56300 nM | TGI [13]: 2280 nM | inhibition at 10 µM [14]: 75% | IC50 [15]: 2850 nM | TGI [19]: 6860 nM | IC50 [20]: 2550 nM | inhibition at 10 µM [22]: 83.1% | IC50 [23]: 750 nM | IC50 [27]: 2540 nM | selectivity ratio [28]: 17.4 | TGI [31]: 6510 nM | TGI [33]: 7860 nM | inhibition at 10 µM [34]: 83.1% | TGI [38]: > 100000 nM
